Reference: ChEMBL document CHEMBL1944568, “Synthesis and biological evaluation of benzo[d]imidazole derivatives as potential anti-cancer agents” (Bioorg Med Chem Lett, 2012)
The source made the active and inactive calls. The calls are words filed in the database; no cut-off is given here.

Columns and labels:
HCT-116 [1] = experiment: Cytotoxicity against human HCT116 cells after 48 hrs by MTT assay; type: functional; settings: HCT-116, 48 h
HCT-116 [2] = experiment: Induction of apoptosis in human HCT116 cells assessed as caspase-3 activation at GI50 after 24 hrs; type: functional, cell-based
Summary of the method: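 HCT-116 cells exposed for 24 h at the respective GI₅₀ or 5×GI₅₀ concentration, with a DMSO control, then assayed for caspase-3 activity. Data are mean ± s.d. of two independent experiments, and significance versus DMSO was set at p <0.05.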

MCF7 [3] = experiment: Cytotoxicity against human MCF7 cells after 48 hrs by MTT assay; type: functional; settings: MCF7, 48 h
HCT-116 [4] = experiment: Induction of apoptosis in human HCT116 cells assessed as at 5 times GI50 after 24 hrs by AnnexinV/PI staining-based flow cytometry
HCT-116 [5] = experiment: Cell cycle arrest in human HCT116 cells at 5 times GI50 after 24 hrs by AnnexinV/PI staining-based flow cytometry; type: functional
CDK9/cyclin T1 = CDK9/cyclin T1 (Homo sapiens, UniProt P50750); experiment: Inhibition of CDK9/CyclinT1; type: protein-complex assay
[6] = molecular target: Cyclin-dependent kinase 9 (Homo sapiens) (UniProt P50750); experiment: Inhibition of CDK9-mediated phosphorylation of RNA polymerase 2 at Ser2 in human HCT116 cells at GI50 after 24 hrs by Western blot analysis; type: cell-based; settings: HCT-116
Summary of the method: (§1)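 Western blot of HCT-116 cells after 24 h treatment across a concentration series, probing RNAPII CTD pSer-2 with β-actin as the internal loading control.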

HCT-116 [7] = experiment: Induction of apoptosis in human HCT116 cells assessed as early apoptosis cells at 5 times GI50 after 24 hrs by AnnexinV/PI staining-based flow cytometry; type: functional
Summary of the method: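 HCT-116 cells were treated for 24 h alongside a DMSO control, stained with annexin V/PI and analysed by flow cytometry. Early apoptotic cells were scored as AnnV+/PI−, and late apoptotic cells as AnnV+/PI+. Values are mean ± s.d.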

[8] = molecular target: Cyclin-dependent kinase 9 (Homo sapiens) (UniProt P50750); experiment: Inhibition of CDK9-mediated phosphorylation of RNA polymerase 2 at Ser2 in human HCT116 cells after 24 hrs by Western blot analysis; type: cell-based; settings: HCT-116; summary of the method: as §1
[9] = molecular target: Cyclin-dependent kinase 9 (Homo sapiens) (UniProt P50750); experiment: Inhibition of CDK9 in human HCT116 cells assessed as reduction in Mcl-1 protein level at GI50 after 24 hrs by Western blot analysis; type: cell-based; settings: HCT-116
[10] = molecular target: Cyclin-dependent kinase 9 (Homo sapiens) (UniProt P50750); experiment: Inhibition of CDK9 in human HCT116 cells assessed as reduction in MDM2 protein level at GI50 after 24 hrs by Western blot analysis; type: cell-based; settings: HCT-116
[11] = molecular target: Cyclin-dependent kinase 2/cyclin A (Homo sapiens) (UniProt P24941+P20248+P78396); experiment: Inhibition of CDK2/Cyclin A; type: protein-complex assay
HCT-116 [12] = experiment: Cell cycle arrest in human HCT116 cells assessed as accumulation at G2/M phase at 5 times GI50 after 24 hrs by […]PI staining-based flow cytometry; type: functional
HCT-116 [13] = experiment: Ratio of DRB GI50 to compound GI50 for human HCT116 cells; type: functional
MCF7 [14] = experiment: Ratio of DRB GI50 to compound GI50 for human MCF7 cells; type: functional

Sequence of CDK9/cyclin T1 (O60563 whole entry): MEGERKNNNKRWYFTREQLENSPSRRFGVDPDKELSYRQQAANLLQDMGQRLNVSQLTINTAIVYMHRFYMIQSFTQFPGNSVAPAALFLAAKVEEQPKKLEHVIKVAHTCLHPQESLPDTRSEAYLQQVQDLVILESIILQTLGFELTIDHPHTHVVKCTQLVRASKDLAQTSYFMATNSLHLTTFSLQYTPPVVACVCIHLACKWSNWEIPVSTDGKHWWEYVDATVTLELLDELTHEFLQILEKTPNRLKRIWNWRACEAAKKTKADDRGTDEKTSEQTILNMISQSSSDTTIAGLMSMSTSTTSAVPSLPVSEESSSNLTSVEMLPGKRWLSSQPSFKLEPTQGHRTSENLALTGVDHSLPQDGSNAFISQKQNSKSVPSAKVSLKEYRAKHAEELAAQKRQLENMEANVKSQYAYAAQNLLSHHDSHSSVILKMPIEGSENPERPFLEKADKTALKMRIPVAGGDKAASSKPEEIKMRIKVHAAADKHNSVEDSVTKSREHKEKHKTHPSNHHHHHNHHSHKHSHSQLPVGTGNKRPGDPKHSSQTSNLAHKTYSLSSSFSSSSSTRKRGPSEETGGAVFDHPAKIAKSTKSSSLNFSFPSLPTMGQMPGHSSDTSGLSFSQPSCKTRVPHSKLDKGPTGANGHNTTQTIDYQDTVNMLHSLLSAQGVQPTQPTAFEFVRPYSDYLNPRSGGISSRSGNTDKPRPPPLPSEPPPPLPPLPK
Sequence of CDK9/cyclin T1 (P50750 whole entry): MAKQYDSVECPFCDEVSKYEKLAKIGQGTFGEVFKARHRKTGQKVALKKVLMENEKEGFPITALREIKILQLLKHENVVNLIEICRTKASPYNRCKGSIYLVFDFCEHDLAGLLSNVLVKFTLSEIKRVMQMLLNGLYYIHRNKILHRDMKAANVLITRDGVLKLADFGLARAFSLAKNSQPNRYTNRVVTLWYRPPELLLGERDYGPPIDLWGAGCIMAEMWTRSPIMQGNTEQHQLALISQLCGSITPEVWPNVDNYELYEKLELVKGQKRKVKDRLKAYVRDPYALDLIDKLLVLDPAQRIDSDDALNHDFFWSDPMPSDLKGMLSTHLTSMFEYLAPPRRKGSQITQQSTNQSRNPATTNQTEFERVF
Sequence of Cyclin-dependent kinase 9 (Homo sapiens) (P50750 whole entry): as above

| SMILES | GI50 (HCT-116 [1]) | GI50 (MCF7 [3]) | also measured |
| --- | --- | --- | --- |
| C[S+]([O-])c1nc2cc(Cl)c(Cl)cc2n1C1CCCC1 (stereo not drawn) | 0.5 µM | 0.5 µM | Activity (HCT-116 [2]): Active; Activity (HCT-116 [4]): <7%; Activity (HCT-116 [5]): inactive; Ki (CDK9/cyclin T1): > 5 µM |
| CCn1c(C(F)(F)F)nc2cc(Cl)c(Cl)cc21 | 95.3 µM | 72.9 µM | – |
| CCc1nc2cc(Cl)c(Cl)cc2n1C1CCCC1 | 38 µM | 52 µM | – |
| CC(C)n1c(C(F)(F)F)nc2cc(Cl)c(Cl)cc21 | 81.9 µM | 70.5 µM | – |
| Nc1ccccc1Cn1c(C(F)(F)F)nc2cc(Cl)c(Cl)cc21 | 26.1 µM | 55.6 µM | – |
| Cc1nc2cc(Cl)c(Cl)cc2n1C1CCCC1 | 13 µM | 40 µM | inhibition [6]: Active; Activity (HCT-116 [7]): >17%; Activity (HCT-116 [2]): Active; inhibition [8]: Dose-dependent effect; inhibition [9]: Active; inhibition [10]: Active; inhibition [11]: inactive; Activity (HCT-116 [5]): inactive; Ki (CDK9/cyclin T1): 1.51 µM |
| Cc1cc2nc(C(F)(F)F)[nH]c2cc1C | 56 µM | 17 µM | – |
| FC(F)(F)c1cccc(Cn2c(C(F)(F)F)nc3cc(Cl)c(Cl)cc32)c1 | 50.5 µM | 68 µM | – |
| FC(F)(F)c1nc2cc(Cl)c(Cl)cc2n1Cc1ccccc1 | 8.6 µM | 8.7 µM | – |
| Cn1c(C(F)(F)F)nc2cc(Cl)c(Cl)cc21 | 56 µM | 39 µM | – |
| Clc1cc2nc[nH]c2cc1Cl | 66 µM | 73 µM | – |
| COc1cc2ncn([C@@H]3O[C@H](CO)[C@@H](O)[C@H]3O)c2cc1OC | > 100 µM | > 100 µM | – |
| Cc1cc2nc[nH]c2cc1C [DIMEDAZOL] | 51 µM | 20 µM | – |
| Clc1cc2ncn(C3CCCC3)c2cc1Cl | 37 µM | 42 µM | – |
| FC(F)(F)c1nc2cc(Cl)c(Cl)cc2n1CC1CC1 | 61.3 µM | 60.2 µM | – |
| OC[C@H]1O[C@@H](n2cnc3cc(Cl)c(Cl)cc32)[C@H](O)[C@@H]1O [DICHLORORIBOBENZIMIDAZOLE] | 25 µM | 36 µM | Activity (HCT-116 [7]): 20%; Activity (HCT-116 [2]): Active; Activity (HCT-116 [12]): Active |
| O=[N+]([O-])c1cccc(Cn2c(C(F)(F)F)nc3cc(Cl)c(Cl)cc32)c1 | 22.8 µM | 60 µM | – |

| SMILES | GI50 (HCT-116 [1]) | GI50 (MCF7 [3]) | also measured |
| --- | --- | --- | --- |
| C=CCn1c(C(F)(F)F)nc2cc(Cl)c(Cl)cc21 | 89.2 µM | 87 µM | – |
| CC(C)c1nc2cc(Cl)c(Cl)cc2[nH]1 | 52 µM | 57 µM | – |
| O=[N+]([O-])c1ccc(Cn2c(C(F)(F)F)nc3cc(Cl)c(Cl)cc32)cc1 | 81.6 µM | 97.3 µM | – |
| CC(C)c1nc2cc(Cl)c(Cl)cc2n1C1CCCC1 | 9 µM | 43 µM | inhibition [11]: inactive; Ki (CDK9/cyclin T1): 3.33 µM |
| CS(=O)(=O)c1nc2cc(Cl)c(Cl)cc2n1C1CCCC1 | 0.6 µM | 0.6 µM | Activity (HCT-116 [2]): Active; Activity (HCT-116 [4]): <7%; Activity (HCT-116 [5]): inactive; Ki (CDK9/cyclin T1): > 5 µM |
| O=[N+]([O-])c1ccccc1Cn1c(C(F)(F)F)nc2cc(Cl)c(Cl)cc21 | 5.9 µM | 1.5 µM | – |
| Clc1cc2nc(-c3ccccc3Cl)[nH]c2cc1Cl | 23 µM | 22 µM | – |
| Fc1ccccc1-c1nc2cc(Cl)c(Cl)cc2[nH]1 | 56.5 µM | 47.5 µM | – |
| FC(F)(F)c1nc2cc(Cl)c(Cl)cc2n1C1CCCC1 | 22 µM | 21 µM | – |
| Cc1nc2cc(Cl)c(Cl)cc2[nH]1 | 51 µM | 28 µM | – |
| CSc1nc2cc(Cl)c(Cl)cc2n1C1CCCC1 | 2.9 µM | 3.9 µM | Ki (CDK9/cyclin T1): > 5 µM |
| Nc1cccc(Cn2c(C(F)(F)F)nc3cc(Cl)c(Cl)cc32)c1 | 22.6 µM | 77.5 µM | – |
| CCc1nc2cc(Cl)c(Cl)cc2[nH]1 | 46 µM | 48 µM | – |
| FC(F)(F)c1ccc(Cn2c(C(F)(F)F)nc3cc(Cl)c(Cl)cc32)cc1 | 19 µM | 17 µM | – |
| OC[C@H]1O[C@@H](n2cnc3cc(F)c(F)cc32)[C@H](O)[C@@H]1O | 67 µM | 57.9 µM | – |
| CCc1nc2ccccc2n1[C@@H]1O[C@H](CO)[C@@H](O)[C@H]1O | 70.6 µM | 71.3 µM | – |
| FC(F)(F)c1nc2cc(Cl)c(Cl)cc2[nH]1 | 7 µM | 6 µM | RatioGI50 (HCT-116 [13]): 3.5; RatioGI50 (MCF7 [14]): 6 |
